# Measured values: ChEMBL document CHEMBL5058577, “EUbOPEN Chemogenomics Library 2 (Multiplex)” (2022)
# System: Fibroblast
# Assay: Multiplex assay against human fibroblast
# Format: toxicity, cell-based
# Summary of the method: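 Values for tubulin, mitochondrial-mass and membrane-permeability phenotypes are per cents of cells with healthy nuclei. These cells were identified by CellPathfinder machine-learning gating of live cells that had been stained at seeding with Hoechst33342, BioTracker Green Microtubule Cytoskeleton Dye, MitoTracker Red and Annexin V Alexa Fluor 680 and imaged on a CQ1 microscope at 37°C and 5% CO2 after compound addition. The gating first set Hoechst high-intensity objects apart from normal cells, then split normal cells into healthy, pyknosed or fragmented nuclei, and pyknosed cells into mitotic or apoptotic.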
# [1] = 12 h, 1 µM, compound concentration 1 uM, replicate 1
# [2] = 12 h, 1 µM, compound concentration 1 uM, replicate 2
# [3] = 12 h, 10 µM, compound concentration 10 uM, replicate 1
# [4] = 12 h, 10 µM, compound concentration 10 uM, replicate 2
# [5] = 24 h, 1 µM, compound concentration 1 uM, replicate 1
# [6] = 24 h, 1 µM, compound concentration 1 uM, replicate 2
# [7] = 24 h, 10 µM, compound concentration 10 uM, replicate 1
# [8] = 24 h, 10 µM, compound concentration 10 uM, replicate 2
# [9] = 48 h, 1 µM, compound concentration 1 uM, replicate 1
# [10] = 48 h, 1 µM, compound concentration 1 uM, replicate 2
# [11] = 48 h, 10 µM, compound concentration 10 uM, replicate 1
# [12] = 48 h, 10 µM, compound concentration 10 uM, replicate 2
smiles,measurement,setting,value
O=C(Nc1cc(-c2ccccc2)nn1-c1ccccc1F)c1ccc([N+](=O)[O-])cc1,Population Apoptotic (%),[1],28%
same,Population Fragmented Nuclei (%),[1],17%
same,Population Healthy Nuclei (%),[1],71%
same,Population Hoechst High Intensity Objects (%),[1],2%
same,Population Membrane Permeable-Phenotype (%),[1],1%
same,Population Mitochondria Different-Phenotype (%),[1],1%
same,Population Mitotic Cells (%),[1],71%
same,Population Normal (%),[1],97%
same,Population Pyknosed Nuclei (%),[1],10%
same,Population Tubulin-Different-Phenotype (%),[1],22%
same,Total Cell Count,[1],138
same,Population Apoptotic (%),[2],32%
same,Population Fragmented Nuclei (%),[2],19%
same,Population Healthy Nuclei (%),[2],55%
same,Population Hoechst High Intensity Objects (%),[2],8%
same,Population Membrane Permeable-Phenotype (%),[2],4%
same,Population Mitochondria Different-Phenotype (%),[2],9%
same,Population Mitotic Cells (%),[2],67%
same,Population Normal (%),[2],91%
same,Population Pyknosed Nuclei (%),[2],25%
same,Population Tubulin-Different-Phenotype (%),[2],53%
same,Total Cell Count,[2],160
same,Population Apoptotic (%),[3],28%
same,Population Fragmented Nuclei (%),[3],10%
same,Population Healthy Nuclei (%),[3],66%
same,Population Hoechst High Intensity Objects (%),[3],2%
same,Population Membrane Permeable-Phenotype (%),[3],1%
same,Population Mitochondria Different-Phenotype (%),[3],4%
same,Population Mitotic Cells (%),[3],71%
same,Population Normal (%),[3],97%
same,Population Pyknosed Nuclei (%),[3],22%
same,Population Tubulin-Different-Phenotype (%),[3],48%
same,Total Cell Count,[3],170
same,Population Apoptotic (%),[4],45%
same,Population Fragmented Nuclei (%),[4],25%
same,Population Healthy Nuclei (%),[4],47%
same,Population Hoechst High Intensity Objects (%),[4],6%
same,Population Membrane Permeable-Phenotype (%),[4],6%
same,Population Mitochondria Different-Phenotype (%),[4],3%
same,Population Mitotic Cells (%),[4],54%
same,Population Normal (%),[4],93%
same,Population Pyknosed Nuclei (%),[4],26%
same,Population Tubulin-Different-Phenotype (%),[4],77%
same,Total Cell Count,[4],149
same,Population Apoptotic (%),[5],53%
same,Population Fragmented Nuclei (%),[5],16%
same,Population Healthy Nuclei (%),[5],74%
same,Population Hoechst High Intensity Objects (%),[5],2%
same,Population Membrane Permeable-Phenotype (%),[5],0%
same,Population Mitochondria Different-Phenotype (%),[5],0%
same,Population Mitotic Cells (%),[5],46%
same,Population Normal (%),[5],97%
same,Population Pyknosed Nuclei (%),[5],9%
same,Population Tubulin-Different-Phenotype (%),[5],18%
same,Total Cell Count,[5],135
same,Population Apoptotic (%),[6],50%
same,Population Fragmented Nuclei (%),[6],25%
same,Population Healthy Nuclei (%),[6],53%
same,Population Hoechst High Intensity Objects (%),[6],7%
same,Population Membrane Permeable-Phenotype (%),[6],6%
same,Population Mitochondria Different-Phenotype (%),[6],2%
same,Population Mitotic Cells (%),[6],50%
same,Population Normal (%),[6],92%
same,Population Pyknosed Nuclei (%),[6],20%
same,Population Tubulin-Different-Phenotype (%),[6],52%
same,Total Cell Count,[6],156
same,Population Apoptotic (%),[7],26%
same,Population Fragmented Nuclei (%),[7],7%
same,Population Healthy Nuclei (%),[7],76%
same,Population Hoechst High Intensity Objects (%),[7],4%
same,Population Membrane Permeable-Phenotype (%),[7],1%
same,Population Mitochondria Different-Phenotype (%),[7],7%
same,Population Mitotic Cells (%),[7],73%
same,Population Normal (%),[7],95%
same,Population Pyknosed Nuclei (%),[7],16%
same,Population Tubulin-Different-Phenotype (%),[7],49%
same,Total Cell Count,[7],163
same,Population Apoptotic (%),[8],28%
same,Population Fragmented Nuclei (%),[8],28%
same,Population Healthy Nuclei (%),[8],53%
same,Population Hoechst High Intensity Objects (%),[8],6%
same,Population Membrane Permeable-Phenotype (%),[8],9%
same,Population Mitochondria Different-Phenotype (%),[8],1%
same,Population Mitotic Cells (%),[8],72%
same,Population Normal (%),[8],93%
same,Population Pyknosed Nuclei (%),[8],18%
same,Population Tubulin-Different-Phenotype (%),[8],69%
same,Total Cell Count,[8],147
same,Population Apoptotic (%),[9],54%
same,Population Fragmented Nuclei (%),[9],23%
same,Population Healthy Nuclei (%),[9],67%
same,Population Hoechst High Intensity Objects (%),[9],7%
same,Population Membrane Permeable-Phenotype (%),[9],1%
same,Population Mitochondria Different-Phenotype (%),[9],0%
same,Population Mitotic Cells (%),[9],45%
same,Population Normal (%),[9],92%
same,Population Pyknosed Nuclei (%),[9],8%
same,Population Tubulin-Different-Phenotype (%),[9],18%
same,Total Cell Count,[9],145
same,Population Apoptotic (%),[10],55%
same,Population Fragmented Nuclei (%),[10],30%
same,Population Healthy Nuclei (%),[10],53%
same,Population Membrane Permeable-Phenotype (%),[10],5%
same,Population Mitochondria Different-Phenotype (%),[10],4%
same,Population Mitotic Cells (%),[10],44%
same,Population Pyknosed Nuclei (%),[10],15%
same,Population Tubulin-Different-Phenotype (%),[10],54%
same,Total Cell Count,[10],183
same,Population Apoptotic (%),[11],66%
same,Population Fragmented Nuclei (%),[11],16%
same,Population Healthy Nuclei (%),[11],70%
same,Population Hoechst High Intensity Objects (%),[11],7%
same,Population Membrane Permeable-Phenotype (%),[11],3%
same,Population Mitochondria Different-Phenotype (%),[11],3%
same,Population Mitotic Cells (%),[11],33%
same,Population Normal (%),[11],92%
same,Population Pyknosed Nuclei (%),[11],12%
same,Population Tubulin-Different-Phenotype (%),[11],55%
same,Total Cell Count,[11],160
same,Population Apoptotic (%),[12],52%
same,Population Fragmented Nuclei (%),[12],31%
same,Population Healthy Nuclei (%),[12],54%
same,Population Hoechst High Intensity Objects (%),[12],5%
same,Population Membrane Permeable-Phenotype (%),[12],6%
same,Population Mitotic Cells (%),[12],47%
same,Population Normal (%),[12],94%
same,Population Pyknosed Nuclei (%),[12],14%
same,Population Tubulin-Different-Phenotype (%),[12],66%
same,Total Cell Count,[12],153
CN1C[C@H](C(=O)N[C@]2(C)O[C@@]3(O)[C@@H]4CCCN4C(=O)[C@H](Cc4ccccc4)N3C2=O)C[C@@H]2c3cccc4[nH]cc(c34)C[C@H]21.CS(=O)(=O)O [DIHYDROERGOTAMINE MESYLATE],Population Apoptotic (%),[1],25%
same,Population Fragmented Nuclei (%),[1],13%
same,Population Healthy Nuclei (%),[1],70%
same,Population Hoechst High Intensity Objects (%),[1],1%
same,Population Membrane Permeable-Phenotype (%),[1],1%
same,Population Mitochondria Different-Phenotype (%),[1],1%
same,Population Mitotic Cells (%),[1],75%
same,Population Normal (%),[1],98%
same,Population Pyknosed Nuclei (%),[1],16%
same,Population Tubulin-Different-Phenotype (%),[1],23%
same,Total Cell Count,[1],127
same,Population Apoptotic (%),[2],47%
same,Population Fragmented Nuclei (%),[2],32%
same,Population Healthy Nuclei (%),[2],51%
same,Population Hoechst High Intensity Objects (%),[2],7%
same,Population Membrane Permeable-Phenotype (%),[2],6%
same,Population Mitochondria Different-Phenotype (%),[2],5%
same,Population Mitotic Cells (%),[2],52%
same,Population Normal (%),[2],92%
same,Population Tubulin-Different-Phenotype (%),[2],31%
same,Total Cell Count,[2],155
same,Population Apoptotic (%),[3],57%
same,Population Fragmented Nuclei (%),[3],27%
same,Population Healthy Nuclei (%),[3],65%
same,Population Hoechst High Intensity Objects (%),[3],0%
same,Population Membrane Permeable-Phenotype (%),[3],0%
same,Population Mitochondria Different-Phenotype (%),[3],5%
same,Population Mitotic Cells (%),[3],42%
same,Population Normal (%),[3],100%
same,Population Pyknosed Nuclei (%),[3],7%
same,Population Tubulin-Different-Phenotype (%),[3],8%
same,Total Cell Count,[3],92
same,Population Apoptotic (%),[4],31%
same,Population Fragmented Nuclei (%),[4],33%
same,Population Healthy Nuclei (%),[4],45%
same,Population Hoechst High Intensity Objects (%),[4],8%
same,Population Membrane Permeable-Phenotype (%),[4],2%
same,Population Mitochondria Different-Phenotype (%),[4],0%
same,Population Mitotic Cells (%),[4],68%
same,Population Normal (%),[4],91%
same,Population Pyknosed Nuclei (%),[4],21%
same,Population Tubulin-Different-Phenotype (%),[4],42%
same,Total Cell Count,[4],114
same,Population Apoptotic (%),[5],38%
same,Population Fragmented Nuclei (%),[5],14%
same,Population Healthy Nuclei (%),[5],75%
same,Population Hoechst High Intensity Objects (%),[5],1%
same,Population Membrane Permeable-Phenotype (%),[5],0%
same,Population Mitochondria Different-Phenotype (%),[5],0%
same,Population Mitotic Cells (%),[5],61%
same,Population Normal (%),[5],98%
same,Population Pyknosed Nuclei (%),[5],10%
same,Population Tubulin-Different-Phenotype (%),[5],18%
same,Total Cell Count,[5],130
same,Population Apoptotic (%),[6],47%
same,Population Fragmented Nuclei (%),[6],30%
same,Population Healthy Nuclei (%),[6],56%
same,Population Hoechst High Intensity Objects (%),[6],4%
same,Population Membrane Permeable-Phenotype (%),[6],7%
same,Population Mitochondria Different-Phenotype (%),[6],3%
same,Population Mitotic Cells (%),[6],52%
same,Population Normal (%),[6],95%
same,Population Pyknosed Nuclei (%),[6],13%
same,Population Tubulin-Different-Phenotype (%),[6],50%
same,Total Cell Count,[6],149
same,Population Apoptotic (%),[7],55%
same,Population Fragmented Nuclei (%),[7],17%
same,Population Healthy Nuclei (%),[7],72%
same,Population Hoechst High Intensity Objects (%),[7],1%
same,Population Membrane Permeable-Phenotype (%),[7],0%
same,Population Mitochondria Different-Phenotype (%),[7],1%
same,Population Mitotic Cells (%),[7],44%
same,Population Normal (%),[7],98%
same,Population Pyknosed Nuclei (%),[7],10%
same,Population Tubulin-Different-Phenotype (%),[7],15%
same,Total Cell Count,[7],89
same,Population Apoptotic (%),[8],31%
same,Population Fragmented Nuclei (%),[8],35%
same,Population Healthy Nuclei (%),[8],43%
same,Population Hoechst High Intensity Objects (%),[8],5%
same,Population Membrane Permeable-Phenotype (%),[8],6%
same,Population Mitochondria Different-Phenotype (%),[8],0%
same,Population Mitotic Cells (%),[8],68%
same,Population Normal (%),[8],94%
same,Population Pyknosed Nuclei (%),[8],20%
same,Population Tubulin-Different-Phenotype (%),[8],46%
same,Total Cell Count,[8],113
same,Population Apoptotic (%),[9],57%
same,Population Fragmented Nuclei (%),[9],20%
same,Population Healthy Nuclei (%),[9],68%
same,Population Hoechst High Intensity Objects (%),[9],1%
same,Population Membrane Permeable-Phenotype (%),[9],0%
same,Population Mitochondria Different-Phenotype (%),[9],2%
same,Population Mitotic Cells (%),[9],42%
same,Population Normal (%),[9],98%
same,Population Pyknosed Nuclei (%),[9],10%
same,Population Tubulin-Different-Phenotype (%),[9],30%
same,Total Cell Count,[9],134
same,Population Apoptotic (%),[10],53%
same,Population Fragmented Nuclei (%),[10],38%
same,Population Healthy Nuclei (%),[10],50%
same,Population Hoechst High Intensity Objects (%),[10],5%
same,Population Membrane Permeable-Phenotype (%),[10],6%
same,Population Mitochondria Different-Phenotype (%),[10],6%
same,Population Mitotic Cells (%),[10],46%
same,Population Normal (%),[10],94%
same,Population Pyknosed Nuclei (%),[10],11%
same,Population Tubulin-Different-Phenotype (%),[10],48%
same,Total Cell Count,[10],139
same,Population Apoptotic (%),[11],63%
same,Population Fragmented Nuclei (%),[11],21%
same,Population Healthy Nuclei (%),[11],65%
same,Population Hoechst High Intensity Objects (%),[11],3%
same,Population Membrane Permeable-Phenotype (%),[11],1%
same,Population Mitochondria Different-Phenotype (%),[11],3%
same,Population Mitotic Cells (%),[11],36%
same,Population Normal (%),[11],96%
same,Population Pyknosed Nuclei (%),[11],12%
same,Population Tubulin-Different-Phenotype (%),[11],20%
same,Total Cell Count,[11],91
same,Population Apoptotic (%),[12],76%
same,Population Fragmented Nuclei (%),[12],44%
same,Population Healthy Nuclei (%),[12],44%
same,Population Membrane Permeable-Phenotype (%),[12],11%
same,Population Mitochondria Different-Phenotype (%),[12],5%
same,Population Mitotic Cells (%),[12],23%
same,Population Pyknosed Nuclei (%),[12],10%
same,Population Tubulin-Different-Phenotype (%),[12],55%
same,Total Cell Count,[12],126
